Experimental data from different studies.
Each line is one published result; the experiments were not run side by side.
Target: Tyrosine-protein kinase TXK (TXK, Homo sapiens, UniProt P42681)
One construct used (P42681 1-527): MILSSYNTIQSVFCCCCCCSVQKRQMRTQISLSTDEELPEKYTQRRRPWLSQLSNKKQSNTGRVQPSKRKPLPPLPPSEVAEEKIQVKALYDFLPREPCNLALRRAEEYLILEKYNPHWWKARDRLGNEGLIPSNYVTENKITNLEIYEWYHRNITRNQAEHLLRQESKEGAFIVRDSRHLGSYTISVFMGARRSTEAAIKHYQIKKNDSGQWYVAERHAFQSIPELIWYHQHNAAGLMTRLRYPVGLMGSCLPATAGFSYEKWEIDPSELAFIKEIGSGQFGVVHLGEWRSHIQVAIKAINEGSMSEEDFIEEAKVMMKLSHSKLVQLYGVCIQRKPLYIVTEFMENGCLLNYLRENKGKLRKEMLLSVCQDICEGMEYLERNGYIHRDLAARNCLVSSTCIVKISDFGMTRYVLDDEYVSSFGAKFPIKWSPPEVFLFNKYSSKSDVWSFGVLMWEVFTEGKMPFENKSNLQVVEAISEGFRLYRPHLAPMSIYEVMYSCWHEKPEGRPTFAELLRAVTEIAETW

SMILES | assay | setting | quantity | value
CS(=O)(=O)CCNCc1ccc(-c2ccc3ncnc(Nc4ccc(OCc5cccc(F)c5)c(Cl)c4)c3c2)o1 | cell-free assay | 0.5 µM | remaining signal | 110%
c1nc2c(Nc3ccc4c(c3)OCCO4)nc(Nc3ccc4c(c3)OCCO4)nc2[nH]1 | enzyme activity, inhibitor | 10 µM | activity vs control | 8%
O=C(Nc1cnn(-c2csc(C(=O)NC3COC3)c2)c1)Nc1ccccc1Cl | enzyme activity, inhibitor | 5 µM | remaining activity | 89.8%
Nc1ncnc2occ(-c3ccc(NC(=O)Nc4cc(C(F)(F)F)ccc4F)cc3)c12 | enzyme activity, inhibitor | 20 µM | remaining activity | 14%
O=C(NS(=O)(=O)c1ccc(NCC2CCOCC2)c([N+](=O)[O-])c1)c1ccc(N2CCN(Cc3ccc(C(F)(F)F)cc3-c3ccc(Cl)cc3)CC2)cc1Oc1cnc2[nH]ccc2c1 | cell-free assay, competition with immobilised ligand | 1 µM | remaining binding | 94%
Cc1sc(C(=O)NC2COC2)cc1-n1cc(NC(=O)Nc2c(F)cccc2Cl)cn1 | enzyme activity, inhibitor | 10 µM | remaining activity | 76.7%
COc1cc2nccc(Oc3ccc(NC(=O)c4c5n(n(-c6ccc(F)cc6)c4=O)CCCC5)cc3)c2cc1OC | enzyme activity, inhibitor | 0.1 µM | inhibition | -2%
CCS(=O)(=O)c1cc2cc(C[C@](O)(CC(C)(C)c3ccc(F)cc3C(N)=O)C(F)(F)F)[nH]c2cn1 | cell-free assay, competition with immobilised ligand | 1 µM | remaining binding | 90%
COc1cc2ncnc(Nc3ccc(Oc4ccccc4)c(C)c3C)c2cc1OC | enzyme activity, inhibitor | 1 µM | inhibition | 2%
COc1cc(Cl)c(C(=O)N[C@@H](CN[C@H]2CC[C@@H](N)CC2)Cc2ccc(C#N)cc2)cc1-c1ccc(CN[C@H](C)c2ccc(C)cc2)o1 | enzyme activity, inhibitor | 1 µM | remaining activity | 88%
Cc1ccc(C(=O)NCc2ccsc2)cc1C#Cc1cn(C(C)C)c2ncnc(N)c12 | enzyme activity, inhibitor | 1 µM | activity vs control | 36%
Cc1c(NC(=O)c2cc(C(N)=O)nc3cc(F)ccc23)c(C(F)(F)F)nn1Cc1ccc(C#N)cc1 | binding, competition with immobilised ligand | 1 µM | remaining binding | 99%
CCCOc1ccc(OC)c(F)c1C(=O)c1ccc(C(=O)N[C@@H]2CNC[C@H]2NC(=O)c2ccc3[nH]ncc3c2)cc1 | enzyme activity, inhibitor | 10 µM | remaining activity | 64%
Oc1ccc(-c2nc(-c3ccncc3)c(-c3ccc(F)cc3)[nH]2)cc1 | cell-free assay | 0.5 µM | remaining signal | 78.5%
CCCCN(CCCC)C(=O)CN1C[C@@H](c2cc(OC)c3c(c2)OCO3)[C@H](C(=O)O)[C@H]1CC(C)(C)CCC | cell-free assay, competition with immobilised ligand | 1 µM | remaining binding | 100%
CC(C)(C)c1nc2c(s1)c1nc(N)ncc1c1ccc(NS(=O)(=O)c3c(F)cccc3F)c(F)c12 | enzyme activity, inhibitor, radiometric | 1 µM | remaining activity | 71%
O=C(NCc1ncc(C(F)(F)F)cc1Cl)c1ccc2c(c1)C1(CCS(=O)(=O)CC1)[C@@H](C1CC1)N2S(=O)(=O)c1ccc(F)cc1 | binding, competition with immobilised ligand | 1 µM | remaining binding | 83%
Cc1cnc(NC2CCOCC2)nc1-n1cnc(C(=O)NC(CN)c2cc(F)cc(Cl)c2)c1 (stereo not drawn) | enzyme activity, inhibitor, radiometric | 1 µM | remaining activity | 102%
